Assay outcomes as filed in PubChem.
TPT1 inh: inhibitors of Candida albicans tRNA 2'-phosphotransferase TPT1 | inhibition, % at 5 µM | hit rate 0.81% among 300,000 | AID 1962 | recombinant caTPT1, FP RNA substrate dephosphorylation;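 active = inhibition above the mean of all tested compounds plus 3 SD, set per screening campaign, cut at about 24% in these data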;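 note: plate controls were DMSO alone for no effect and ferristatin control at 100 nM for full effect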
Rpn11 block: Rpn11 (human) deubiquitinase inhibition | O00487 | human 26S proteasome, Ub4-pepOG fluorescence polarization; 20S core pre-blocked with epoxomicin | inhibition, % at 20 µM | hit rate 0.59% among 360,000 | AID 588493;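 active = inhibition at 20 µM, scaled to each plate's controls, above about 33%, limit read from the data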
CSN inh: blocks human CSN-mediated cullin deneddylation; inhibition, % at 12.5 µM; Purified CSN, SCF-Nedd8-OG deneddylation, fluorescence polarization; Q92905; hit rate 0.38% among 360,000;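 active = pattern-corrected inhibition above about 35%, with an unprinted fluorescence ratio check between 0.5 and 1.5, limit read from the data, passing the limit was not always enough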;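 note: 0% = enzyme with substrate and 100% = substrate without enzyme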
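Schedule: reaction 90 min, room temperature / Assay system: HEK293T-derived human Csn5 enzyme / Input: Csn5 at 0.24 nM final / Measure: inhibition of Csn5 cleavage, % / Control set: substrate-only high control, full reaction low control / Technique: fluorescence polarization of the substrate / Buffer or medium: Tris/NaCl/DTT buffer, pH 7.5 / Reagent: SCFSkp2-Nedd8OG substrate at 10 nM final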
HNF4A DNA FP: change in binding of human HNF4 alpha to DNA. P41235. HNF4a-FITC DNA binding, fluorescence polarization, 1 h. hit rate 0.3% among 360,000. activity change, % at 10 µM. AID 1224865; in the data active = activity change above about 30%, passing the limit was not always enough
SENP1 FRET inh: inhibitors of human SENP1 SUMO protease catalytic domain; recombinant SENP1 catalytic domain, CyPet-SUMO1-YPet FRET cleavage; inhibition, % at 10 µM; Q9P0U3; hit rate 0.21% among 360,000;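 active = inhibition at least 30% at 10 µM, raw YFP signal under a set limit, fluorescence ratio 0.5 to 1.5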;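 note: 0% = enzyme with DMSO and 100% = no enzyme wells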
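Assay system – human recombinant His6-tagged SENP1 catalytic domain enzyme · Input – SENP1 enzyme, 20 pM final · Buffer or medium – Tris pH 8 buffer plus EDTA, NaCl, BME, BSA, NP40, catalase · Schedule – 50 min reaction at room temperature · Technique – FRET read of cyan and yellow fluorescence · Control set – no-enzyme wells low, DMSO-plus-enzyme wells high control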
TPT1 inh confirm: TPT1 (C. albicans) inhibition, confirmation | shares compounds with TPT1 inh | recombinant caTPT1, fluorescence polarization, RNase T1 coupled | inhibition, % at 5 µM | hit rate 74% among 2,400;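 active = inhibition above the primary screen limit, the mean inhibition of all tested compounds plus 3 SD, cut at about 25% in these data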
RNase T1 inh: counter-screen for TPT1 inhibitors: inhibitors of Aspergillus oryzae RNase T1; hit rate 83% among 2,400; shares compounds with TPT1 inh; RNase T1 cleavage, fluorescence polarization, 1536-well; inhibition, % at 5 µM; AID 2153;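 active = inhibition above the solvent-only control well mean plus 3 SD, limit set per screening run, cut at about 23% in these data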;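 note: plate controls were DMSO wells with enzyme for no effect and wells without RNase T1 for full effect; inhibitors block cleavage so intact labeled substrate keeps polarization high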
Target sequence (P00651 whole entry, looked up): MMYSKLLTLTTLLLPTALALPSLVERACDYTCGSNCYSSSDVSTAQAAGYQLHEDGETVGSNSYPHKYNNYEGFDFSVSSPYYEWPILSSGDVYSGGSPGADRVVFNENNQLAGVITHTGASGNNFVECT
Rpn11 confirm: confirmation of human proteasome Rpn11 inhibitors; shares compounds with Rpn11 block; purified human 26S proteasome, Ub4-pepOG fluorescence polarization; proteasome pretreated with epoxomicin; inhibition, % at 20 µM; hit rate 29% among 1,900
MMP-2 counter-1: MMP-2 (human) inhibition counter-screen | hit rate 4% among 1,900 | recombinant MMP-2, FRET peptide cleavage fluorescence | AID 602330 | inhibition, % at 20 µM | shares compounds with Rpn11 block;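 note: human MMP-2 activated beforehand with APMA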
Thrombin FP: thrombin (bovine) inhibition counter-screen; shares compounds with Rpn11 block; bovine thrombin cleavage of Ub4-pepOG, fluorescence polarization; inhibition, % at 20 µM; hit rate 13% among 1,900; AID 602333;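 active = mean inhibition at least 40% at 20 µM, or signal 3 deviations below plate average, so some actives read negative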;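 note: plate controls were thrombin with DMSO for no effect and buffer wells lacking thrombin for full effect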
Target sequence (P00735 whole entry, looked up): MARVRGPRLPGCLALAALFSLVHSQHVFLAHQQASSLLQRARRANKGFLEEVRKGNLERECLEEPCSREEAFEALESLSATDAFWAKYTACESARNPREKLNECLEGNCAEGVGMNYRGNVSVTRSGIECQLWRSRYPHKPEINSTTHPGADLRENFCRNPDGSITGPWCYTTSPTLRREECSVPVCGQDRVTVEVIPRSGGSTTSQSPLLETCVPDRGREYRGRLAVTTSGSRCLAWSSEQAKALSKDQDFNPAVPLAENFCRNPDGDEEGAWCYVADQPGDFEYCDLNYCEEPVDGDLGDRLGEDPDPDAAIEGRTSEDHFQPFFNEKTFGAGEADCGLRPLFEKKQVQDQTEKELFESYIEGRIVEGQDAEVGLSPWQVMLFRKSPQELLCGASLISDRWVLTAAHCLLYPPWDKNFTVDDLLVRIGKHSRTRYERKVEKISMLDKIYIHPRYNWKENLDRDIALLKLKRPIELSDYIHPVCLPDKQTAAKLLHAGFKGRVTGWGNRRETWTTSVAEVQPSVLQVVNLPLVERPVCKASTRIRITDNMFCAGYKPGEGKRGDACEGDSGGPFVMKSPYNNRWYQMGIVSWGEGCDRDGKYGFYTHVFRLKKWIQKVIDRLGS
CSN deneddyl val: validation of inhibitors of human CSN-mediated cullin deneddylation. shares compounds with CSN inh. inhibition, % at 16.6 µM. hit rate 62% among 540. Csn5 deneddylation of SCF-Nedd8OG, fluorescence polarization, 90 min. AID 720654; in the data active = inhibition above about 50%;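 note: 0% = DMSO with enzyme and 100% = no enzyme wells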
MMP-2 counter-2: blocks human MMP-2 in a CSN deneddylation counter-screen. shares compounds with CSN inh. recombinant MMP-2, FRET substrate fluorescence, 60 min. inhibition, % at 16.6 µM. hit rate 33% among 540. AID 720655;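 active = corrected plate-normalized z-score of 5 or more, or -5 or less, or inhibition of 15% or more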;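 note: plate controls were DMSO wells with enzyme for no effect and buffer wells lacking MMP-2 for full effect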
Thrombin cntr: blocks bovine thrombin in a CSN deneddylation counter-screen; shares compounds with CSN inh; bovine thrombin cleavage of Ub4-pepOG, fluorescence polarization; inhibition, % at 16.6 µM; hit rate 49% among 540; AID 720656;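 active = inhibition at or above a set limit, with a fluorescence interference ratio between 0.5 and a set maximum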
* = called active by the depositor; · = no result given; + = active, no number. Most compounds without a hit are left out; they make up all but 1.6% or so of the library. Cut-off read from the data, not from the text of the source, unless noted: active = inhibition above about 40%; inactive = the rest.

SMILES	TPT1 inh	Rpn11 block	CSN inh	HNF4A DNA FP	SENP1 FRET inh	TPT1 inh confirm	RNase T1 inh	CSN deneddyl val	MMP-2 counter-2	Thrombin cntr	others
N#CC1(Nc2cccc(Cl)c2)CCCC1	·	-4	1	-2	-1	·	·	·	·	·
CCOc1cc(/C=C2\SC(=S)N(NC(=O)c3cccnc3)C2=O)ccc1O	50*	78*	36*	49*	50*	39*	54*	58*	2	36*	Rpn11 confirm=83*;MMP-2 counter-1=-1;Thrombin FP=62*
CC(C)(C)NC(=O)CN1CCN(C(=O)CCl)CC1	3	-13	-3	1	0	·	·	·	·	·
CCOc1cc(/C=C2\SC(=S)N(C(C(=O)O)c3ccccc3)C2=O)ccc1O (centres undefined)	45*	112*	41*	25	-35	48*	61*	81*	1	55*	Rpn11 confirm=63*;MMP-2 counter-1=13;Thrombin FP=72*
COc1cc(/C=C2\SC(=S)N(NC(=O)c3ccc(O)c(OC)c3)C2=O)ccc1O	35*	·	64*	59*	18	44*	58*	90*	-5	80*
CCCCn1nnnc1C(c1ccccc1)N1CCN(c2cc(C)ccc2C)CC1 (centres undefined)	·	·	-3	1	3	·	·	·	·	·
O=c1c2ccccc2nc(/C=C/c2c[nH]c3ccccc23)n1CCO	8	4	0	-1	-36	·	·	·	·	·
CC1(C)CC(=O)C(C=NCC2CCNCC2)=C(O)C1	1	-3	0	-1	-17	·	·	·	·	·
O=C(CCNS(=O)(=O)c1ccccc1)N1CCN(C(c2ccccc2)c2ccccc2)CC1	4	14	-2	0	0	·	·	·	·	·
COc1ccc(Cl)cc1C(=O)Nc1cccc(-c2ccc3nncn3n2)c1	38*	+	137*	55*	1	55*	28*	-14	18*	22*	Rpn11 confirm=76*;MMP-2 counter-1=16;Thrombin FP=14
CCN1C(=O)[C@H]2[C@@H](c3ccc(C(F)(F)F)cc3)N[C@]3(CCCN(Cc4ccco4)C3=O)[C@H]2C1=O	·	-2	6	3	-3	·	·	·	·	·
Cc1nc(-n2[nH]c3c(c2=O)CCCC3)[nH]c(=O)c1Cc1ccccc1	122*	·	52*	44*	-21	65*	77*	80*	-4	49*
COc1cc(/C=C2/SC(=S)N(Cc3ccccc3)C2=O)ccc1O	24*	·	57*	69*	-29	37*	46*	58*	-7	52
Cc1cc(/C=N/Nc2ccc([N+](=O)[O-])cn2)c(C)n1-c1ccc(C(=O)O)cc1	54*	31	53*	16	-2	68*	79*	90*	13	2
CCOC(=O)SC1=N/C(=C\c2ccc(N(C)C)cc2)C(=O)S1	82*	·	43*	79*	16	101*	102*	80*	-7	46*
Cn1cccc1/C=C1\SC(=S)N(NC(=O)c2ccccc2O)C1=O	79*	·	55*	101*	-69	87*	101*	95*	6	48*
O=[N+]([O-])c1ccc(O)c(N=Cc2sc3ccccc3c2O)c1	42*	109*	44*	34	-48	38*	53*	102*	8	51*	Rpn11 confirm=42*;MMP-2 counter-1=26;Thrombin FP=-3
CC(=O)Nc1cc(-c2ccc(C(=O)N3CCOCC3)cc2)cn2c(-c3ccc(F)c(Cl)c3)cnc12	·	12	2	1	-6	·	·	·	·	·
COc1cc(/C=C2\SC(=S)N(C(C(=O)O)c3ccccc3)C2=O)ccc1O (centres undefined)	27*	81*	39*	23	-47	28*	41*	73*	6	61*	Rpn11 confirm=56*;MMP-2 counter-1=-15;Thrombin FP=73*
COc1cc(/C=N/NC(=O)c2ccncc2)ccc1OCC(=O)Nc1ccccc1	15	-8	-4	-3	1	·	·	·	·	·
O=C(c1cnn(-c2ccccc2)c1)c1cc(F)ccc1O	0	-8	-2	5	-3	·	·	·	·	·
CCC(C)n1c(NC(=O)c2ccccc2)c(C#N)c2nc3ccccc3nc21 (centres undefined)	117*	·	50*	33*	-23	80*	85*	156*	-12	54*
Cc1cc(OCC(=O)Nc2ccc(CN3CCOCC3)cc2)c2c(C)c(C)c(=O)oc2c1	0	0	-4	-1	1	·	·	·	·	·
COc1ccc(-c2ccc(-c3cc(=O)oc4cc(OC)c(OC)c(OC)c34)cc2)cc1	·	-1	-1	-1	2	·	·	·	·	·
COc1cc(/C=C2\SC(=S)N(NS(=O)(=O)c3ccc(C)cc3)C2=O)ccc1O	30*	99*	41*	25	91*	36*	48*	63*	15*	68*	Rpn11 confirm=83*;MMP-2 counter-1=26;Thrombin FP=90*
CCS(=O)(=O)Nc1ccc(-c2nnc(SCC(=O)c3cccc(OC)c3)o2)cc1	-3	4	0	1	0	·	·	·	·	·
O=C(O)CCN1C(=O)c2ccc(Oc3ccc([N+](=O)[O-])cc3)cc2C1=O	-2	6	2	3	2	·	·	·	·	·
N#C/C(=C\c1ccc(N2CCCCC2)o1)C(N)=O	+	·	106*	168	-38	171*	164*	198*	-10	15
Cc1nn(-c2ccccc2)c(Cl)c1/C=N/NC(N)=O	3	-2	-7	3	3	·	·	·	·	·
CC1(C(=O)NCCCN2CCCC2=O)CCN1CCc1ccccc1 (centres undefined)	·	-5	-1	2	1	·	·	·	·	·
